MEKK2 mut-MEK5 = signal of MEK5 binding to mutant human MEKK2 PB1 domain | bead flow cytometry, Alexa488-MEK5 binding to MEKK2 mutant | percent response, % at 10 µM | 290,000 tested, 0.35% active; in the data active = percent response above about 24%, passing the limit was not always enough
GSK3beta inhib = blocks human GSK3beta kinase activity. activity score (negative = inhibition), % at 10 µM. 300,000 tested, 0.038% active. P49841. GST-GSK3beta kinase, ADP-Glo luminescence, 60 min; hits give low values;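 active = more than half of replicate wells score below -50%, meaning over 50% inhibition versus plate controls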;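 note: 0% = median DMSO wells and -100% = median GW8510 positive control wells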
Target sequence (P49841 whole entry, looked up): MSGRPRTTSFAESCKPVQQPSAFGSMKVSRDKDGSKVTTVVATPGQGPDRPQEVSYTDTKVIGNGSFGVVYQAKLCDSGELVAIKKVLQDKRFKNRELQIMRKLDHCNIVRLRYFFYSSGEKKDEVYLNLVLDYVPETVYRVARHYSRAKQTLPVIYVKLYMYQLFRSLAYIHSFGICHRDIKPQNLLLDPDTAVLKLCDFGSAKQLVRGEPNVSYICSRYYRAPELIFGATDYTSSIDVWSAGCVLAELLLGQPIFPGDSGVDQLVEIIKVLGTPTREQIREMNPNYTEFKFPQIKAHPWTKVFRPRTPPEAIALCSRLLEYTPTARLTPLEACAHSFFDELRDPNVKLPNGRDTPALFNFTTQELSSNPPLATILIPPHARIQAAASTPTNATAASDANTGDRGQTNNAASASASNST
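test system = GST-tagged human GSK3beta kinase, cell-free | reagent = 25 µM ATP with peptide substrate | dosing = one dose of 10 µM per compound | schedule = 60 min reaction, RT | detection = luminescent ADP-Glo measurement of ADP formed | control set = DMSO neutral wells and GW8510 at 20 µM as positive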
MEKK2wt PB1 HTS = raises or lowers MEK5 binding to wildtype human MEKK2 PB1 domain. binding response (% of control), % at 10 µM. 290,000 tested, 1.1% active. AID 1531. bead flow cytometry, Alexa488-MEK5 binding to MEKK2 WT; actives lie on both sides. Q9Y2U5; in the data active = binding response below about 67% or above about 130%
STK33 kinase inh = human STK33 kinase inhibition. purified STK33, MBP phosphorylation, ADP-Glo luminescence. inhibition, % at 10 µM. 320,000 tested, 0.073% active. AID 2661;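 active = inhibition at or above 25%, using the most active replicate where run in duplicate; inactive = inhibition below 25%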
GSK3 alpha inh = human GSK-3 alpha kinase inhibition. ADP-Glo luminescence, 60 min. P49840. 320,000 tested, 0.1% active. AID 2650. inhibition, % at 10 µM;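 active = more than half of replicates show inhibition above 20%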;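 note: GST-tagged GSK-3 alpha with peptide substrate and 25 µM ATP; 0% = DMSO neutral wells and 100% = GW8510 positive control wells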
MEKK3 PB1 HTS = modulators (inhibitors or enhancers) of MEK5 binding to human MEKK3 PB1 domain | Q99759 | AID 1529 | binding response (% of control), % at 10 µM | 290,000 tested, 1.4% active | bead-based flow cytometry, Alexa488-MEK5 binding to MEKK3; actives lie on both sides; 0 = blocked by unlabeled MEK5, 100 = vehicle;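 active = binding response more than 3 SD above or below the average of its plate-row segment, actives on both sides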;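 note: Alexa488 bead fluorescence after subtracting the streptavidin-only scavenger bead signal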
MEKK2wt confirm = raises or lowers MEK5 binding to wildtype human MEKK2, retest | shares compounds with MEKK3 PB1 HTS | bead flow cytometry, Alexa488-MEK5 binding to MEKK2 WT; actives lie on both sides | binding response (% of control), % at 10 µM | 5,900 tested, 2.4% active | AID 1892; in the data active = binding response below about 16% or above about 210%; inactive = in between
MEKK2mut-MEK5 = signal of MEK5 binding to mutant human MEKK2, retest | bead flow cytometry, Alexa488-MEK5 binding to MEKK2 mutant | shares compounds with MEKK3 PB1 HTS | AID 1893 | 5,900 tested, 2% active | percent response, % at 10 µM; in the data active = percent response mostly above about 71%, no sharp cut-off; inactive = mostly below about 38%;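 note: higher means compound restores mutant binding toward wildtype level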
MEKK3-MEK5 inh = confirmation of inhibitors of MEK5 binding to human MEKK3 | bead flow cytometry, Alexa488-MEK5 binding to MEKK3; hits give low values | binding response (% of control), % at 10 µM | 5,900 tested, 1.8% active | shares compounds with MEKK3 PB1 HTS;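 active = binding response below 72% of control, or above a set upper limit, though filed actives all read lower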;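 note: 100% = DMSO only wells and 0% = binding blocked by excess unlabeled MEK5; lower values mean stronger disruption of MEK5 binding to MEKK3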
Starred values were filed as active, the others as inactive; . = no result shown; ! = a repeat was not active; [ ] = dose if it differs, or a comment. Hits are enriched below; roughly 2.1% of the tested compounds scored in any of these assays.

SMILES | MEKK2 mut-MEK5 | GSK3beta inhib | MEKK2wt PB1 HTS | STK33 kinase inh | GSK3 alpha inh | MEKK3 PB1 HTS | MEKK2wt confirm | MEKK2mut-MEK5 | MEKK3-MEK5 inh
CCN(Cc1ccncc1)C(=O)CCc1nnc(CCc2ccccc2OC)o1 | -8 | 0 | 80 | 0 | -2 | 70*[inhibitor] | 99 | -6 | 101
Cn1nnnc1SCC(=O)N1CCCc2ccccc21 | 3 | 4 | 107 | 1 | -1 | 98 | . | . | .
COc1ccc(S(=O)(=O)N2CCCCCC2)cc1NC(=O)Cc1ccccc1F | -19 | 1 | 79 | -1 | 2 | 75*[inhibitor] | 104 | 0 | 102
COc1ccc(-c2[nH]ncc2CN2CCCCCCC2)c(OC)c1 | 98* | 3 | 223* | -2 | 1 | 108 | 214* | 79* | 112
O=C(NCc1ccc2c(c1)OCO2)C1CC(=O)N(CCc2ccc(F)cc2)C1 (stereo not given) | 2 | 1 | 100 | 0 | -1 | 103 | . | . | .
Cc1cc(C(C#N)c2ccccc2)n2ncnc2n1 (stereo not given) | 3 | . | 109 | -2 | 47 | 106 | . | . | .
C=CCn1cc(CN2CCC(C(=O)Nc3ccc(Oc4cccnc4)cc3)CC2)c(C)n1 | 4 | -2 | 108 | -1 | 1 | 104 | . | . | .
COc1cccc(Nc2ncnc3sc(C)cc23)c1 | -5 | -1 | 99 | 0 | -11 | 99 | . | . | .
CCCCN1C(N)=NC[C@@H]1Cc1ccc(O)cc1 | 1 | -1 | 106 | -1 | 1 | 97 | . | . | .
CCOc1cc(CNC2CCCC2)c(Cl)cc1OCC(=O)Nc1ccccc1 | 13 | 1 | 140 | 0 | 1 | 109 | . | . | .
Cc1cccc2sc(NC(=O)CN3C(=O)C4CC=CCC4C3=O)nc12 (stereo not given) | 8 | 1 | 129 | 0 | -1 | 148* | 104 | 3 | 108
COc1ccc(NC(=S)N2CCCC2)cc1 | -1 | 1 | 91 | -2 | -2 | 59*[inhibitor] | 99 | -5 | 93
CCC(C)NCCOCCOc1ccc(F)cc1 (stereo not given) | -21 | 1 | 3.0*[inhibitor] | 1 | -4 | 2.0*[inhibitor] | 101 | -3 | 99
Cc1cccc(C(=O)N(Cc2nc3ccccc3c(=O)[nH]2)C2CCCC2)c1 | -11 | -1 | 89 | -1 | 9 | 100 | . | . | .
O=C(O)C1Nc2ccc(C(F)(F)F)cc2C2OCCC12 (stereo not given) | -4 | 1 | 94 | -1 | -5 | 78*[inhibitor] | 98 | 0 | 102
O=c1c2cc(N3CCOCC3)ccc2[nH]c(=S)n1CCCN1CCCCCC1 | 13 | 2 | 148* | 3 | 11 | 101 | 125 | 10 | 99
COc1ccccc1NC(=S)NC(NC(=O)c1ccco1)C(Cl)(Cl)Cl (stereo not given) | 0 | -2 | 100 | -3 | -2 | 129* | 101 | 2 | 105
N=C1CCCN1CC(=O)c1ccc(Br)cc1 | 0 | -1 | 108 | -1 | -1 | 143* | 100 | -3 | 102
CC(C)C/C=C1\CCc2c([nH]c3ccccc23)C1=O | -3 | 1 | 96 | -1 | -3 | 102 | . | . | .
CCCCCCCCC1=NCCc2c1[nH]c1ccccc21 | 54* | -5 | 159* | 0 | 0 | 99 | 157 | 25 | 100
CCn1cc(C(=O)O)c(=O)c2cc(F)c(N3CCNCC3)cc21 | -4 | 1 | 97 | . | . | 74*[inhibitor] | 95 | -5 | 103
O=C(NCCNC1CCC(c2ccccc2)CC1)c1cccs1 (stereo not given) | -8 | -1 | 96 | -1 | 1 | 89 | . | . | .
COc1ccc2c(c1)nc(SCC(C)O)n2C (stereo not given) | 4 | 0 | 108 | -2 | -1 | 132* | 102 | 11 | 105
Cc1c(Cc2ccc3c(c2)OCO3)sc(NC(=O)c2ccccc2)c1C(N)=O | -7 | 2 | 81 | 0 | 0 | 75*[inhibitor] | 97 | -1 | 100
COc1ccc(C(CCNCc2ccc(F)cc2)c2ccc(F)cc2)cc1 (stereo not given) | 5 | -2 | 128 | -1 | 0 | 99 | . | . | .
SMILES | MEKK2 mut-MEK5 | GSK3beta inhib | MEKK2wt PB1 HTS | STK33 kinase inh | GSK3 alpha inh | MEKK3 PB1 HTS | MEKK2wt confirm | MEKK2mut-MEK5 | MEKK3-MEK5 inh
COc1ccc2ccccc2c1/C=N/NC(=S)Nc1cc(S(=O)(=O)N2CCOCC2)ccc1N1CCOCC1 | 1 | 3 | 104 | -1 | -1 | 133* | 93 | -2 | 100
COCCCN1C(=O)C(=O)/C(=C(/O)c2ccc(OC)cc2)C1c1ccc(O)c(OC)c1 (stereo not given) | 3 | -3 | 99 | 0 | -3 | 100 | . | . | .
COc1ccccc1NS(=O)(=O)c1cc([N+](=O)[O-])ccc1N/N=C/c1c(C)[nH]c2ccccc12 | 67* | 0 | . | 0 | 0 | 75 | 97 | -1 | 91
COc1ccc(C(=NNc2ccccc2C(=O)O)c2ccc(OC)cc2)cc1 | 0 | 7 | 99 | -1 | -2 | 150* | 94 | 4 | 101
COc1ccc(-c2cc(-n3c(C(F)(F)F)nc4ccccc43)n(CCC#N)n2)cc1 | -7 | -1 | 86 | 1 | -2 | 82*[inhibitor] | 98 | -10 | 100
CC(C)(C)c1cc(CP(=O)(c2ccccc2)c2ccccc2)cc(C(C)(C)C)c1O | 2 | 0 | 99 | -2 | 0 | 104 | . | . | .
CC(=O)c1ccc(N(CC(=O)NCc2ccc3c(c2)OCO3)C(=O)c2csnn2)cc1 | 4 | -3 | 96 | 1 | 2 | 101 | . | . | .
CN(C)S(=O)(=O)c1cccc(NC(=S)Nc2cccc3cnccc23)c1 | -4 | 2 | 90 | . | . | 91 | . | . | .
CN(C)CCCN(C(=O)C1COc2ccccc2O1)c1nc2ccc(F)cc2s1 (stereo not given) | 0 | -8 | 129 | -2 | 2 | 97 | . | . | .
CC(=O)Nc1ccc(Sc2ncnc3scc(-c4ccccc4)c23)cc1 | -1 | -2 | 99 | 0 | 0 | 128* | 102 | 5 | 104
Clc1ccc2c(c1)CCc1cccnc1C2=C1CCNCC1 | 3 | 3 | 144*! | . | . | 103 | 127 | 15 | 110
O=C(/C=C\c1cn(-c2ccccc2)nc1-c1ccccc1)Nc1nccs1 | 0 | 2 | 104 | 0 | -5 | 140* | 104 | 2 | 104
